Source: PubChem BioAssay (Johns Hopkins Ion Channel Center)
Compounds with a hit are over-represented: about 3.7% of the library has one in this group of screens.
KCNK9 block: human KCNK9 channel inhibition; Q9NPC2; HEK293 KCNK9, FluxOR thallium flux fluorescence; stronger effect = lower value; B-score at 10 µM; actives 1.2% (n = 310,000);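 active means ratio B-score over 3 SD below the library mean, with starting fluorescence within 5 SD of its mean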;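 further: negative B-score means less thallium flux so channel inhibition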
KCNK3 block: human KCNK3 channel inhibition, primary screen; O14649; CHO-KCNK3 thallium flux, FluxOR fluorescence; stronger effect = lower value; B-score at 10 µM; actives 0.84% (n = 340,000); AID 602410;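 active means B-score under library mean minus 4 SD, starting fluorescence ratio at most library mean plus 5 SD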;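 further: more negative B-score means stronger inhibition of thallium flux through KCNK3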
Target sequence (O14649 whole entry, looked up): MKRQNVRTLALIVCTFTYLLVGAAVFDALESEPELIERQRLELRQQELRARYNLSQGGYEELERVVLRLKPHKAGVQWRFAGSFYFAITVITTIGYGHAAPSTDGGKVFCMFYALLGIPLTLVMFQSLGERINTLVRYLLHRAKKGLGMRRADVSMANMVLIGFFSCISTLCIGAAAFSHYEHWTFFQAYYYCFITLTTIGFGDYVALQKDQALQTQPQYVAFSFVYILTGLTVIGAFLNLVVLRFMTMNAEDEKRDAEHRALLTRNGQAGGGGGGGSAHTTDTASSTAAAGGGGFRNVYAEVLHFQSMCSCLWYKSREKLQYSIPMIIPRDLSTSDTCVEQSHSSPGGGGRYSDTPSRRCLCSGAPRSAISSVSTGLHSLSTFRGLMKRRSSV
Kir21 block: blocks the mouse Kir2.1 inward-rectifier potassium channel. P35561. HEK293-Kir2.1, FluxOR thallium flux fluorescence; stronger effect = lower value. B-score at 10 µM. actives 0.85% (n = 310,000). AID 1672;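 active means fluorescence ratio B-score at or below minus 3 SD of library scores, with starting-brightness B-score within 2 SD, cut at about -4.2 in these data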;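 further: channel flux triggered by added potassium and thallium sulfate stimulus; B-score of peak minus minimum fluorescence over baseline after thallium stimulus; more negative B-score means stronger Kir2.1 block with less thallium influx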
KCNQ1 pot: human KCNQ1 channel potentiation or activation; P51787; CHO-K1 KCNQ1, thallium flux FluxOR fluorescence; stronger effect = higher value; B-score at 10 µM; actives 0.35% (n = 310,000);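 active means fluorescence ratio B-score, a plate-corrected score, at least three library SD, with initial intensity B-score within 5 SD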
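Schedule – 37 °C overnight plating, 90-min dark dye load, 20-min compound pretreatment · System – stable KCNQ1 CHO-K1 line · Probe or stimulus – thallium- and potassium-containing depolarizing buffer · Measured by – kinetic FluxOR fluorescence, 10 s baseline plus 110 s post-stimulus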
hERG rescue: hERG (human) protection from proarrhythmic block; Q12809; CHO-hERG, FluxOR thallium flux, dofetilide IC70 present; activation (rescue from dofetilide block), less the hit threshold, % at 10 µM; actives 0.51% (n = 310,000); AID 1511;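 active means activation above the mean of controls blocked by dofetilide plus 5 SD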;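 further: thallium influx through hERG after potassium depolarization seen as dye fluorescence rise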
KCNQ1 block: inhibitors of human KCNQ1 potassium channel; CHO-K1 KCNQ1, FluxOR thallium flux fluorescence; stronger effect = higher value; B-score at 10 µM; actives 1.3% (n = 310,000); AID 2642;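 active means compounds whose thallium flux B-score, printed positive for inhibition, exceeds three library SD while starting fluorescence stays within three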;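 further: channel opened by potassium depolarization with thallium stimulus after 20 min compound exposure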
KCNK3 confirm: human KCNK3 channel inhibition, confirmation assay; shares compounds with KCNK3 block; CHO-KCNK3 thallium flux, FluxOR fluorescence; 0% buffer, 100% carvedilol maximal block; ratio percent of control, % at 10 µM; actives 99% (n = 2,400); AID 651638;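 active means ratio percent of control, averaged over triplicates, above buffer control mean plus 5 SD, cut at about 64% in these data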;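 further: ratio is the fluorescence rise from min to max over baseline after thallium stimulus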
KCNK3 uninduced: activity in cells without induced KCNK3 expression. shares compounds with KCNK3 block. non-induced KCNK3 parental cells, FluxOR thallium flux; stronger effect = lower value. thallium flux ratio (lower = more inhibition) at 10 µM. actives 40% (n = 2,400);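 active means thallium flux ratio, averaged over three wells, more than 5 SD below the buffer control mean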;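 further: host cells are CHO cells without KCNK3 induction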
Each line names hits and unclear results; the compound was inactive in the other large screens (follow-up assays come after a bar, where shown).

CCN(CC(=O)Nc1ccc2c(c1)OCCO2)C(=O)c1ccc(Cl)cc1Cl	none
CN(C(=O)c1ccoc1)c1ccc2ccccc2c1	KCNK3 block -10 | KCNK3 confirm 55 | KCNK3 uninduced inactive
COC(=O)c1cc(C(=O)OCC(=O)N2CCCCC2)cc([N+](=O)[O-])c1	none (no result: KCNK9 block, Kir21 block, KCNQ1 pot, hERG rescue, KCNQ1 block)
Cc1ccc(S(=O)(=O)N2c3ccccc3CC2C)cc1 (stereo not drawn)	none
Cc1ccc2[nH]c3c(=O)n(CC(=O)N4CC(C)CC(C)C4)ncc3c2c1 (stereo not drawn)	none
COc1ccc(CCNc2nc(C)nc3c2nnn3Cc2ccccc2)cc1OC	none
COc1ccc(Cn2c(C(C)C)nc3sc4ccccc4c(=O)c3c2=O)cc1	none
CC(C)n1c(SCC(=O)N2c3ccccc3Sc3ccccc32)nc2c1c(=O)n(C)c(=O)n2C	KCNK3 block -10.8 | KCNK3 confirm 97.7 | KCNK3 uninduced inactive
CC1=C(C(=O)OCc2ccccc2)C(c2ccccc2Cl)NC(=O)N1C (stereo not drawn)	none
CCOC(=O)c1c(CSc2ccc(CC)cc2)oc2ccc(O)c(CN(C)C)c12	KCNK9 block -7.4, KCNK3 block -9.13, Kir21 block -15.7, KCNQ1 block 8 | KCNK3 confirm 120.0 | KCNK3 uninduced 0.155
CCN(Cc1ccccc1)C(=O)c1cc2c(=O)oc3ccc(C)cc3c2s1	KCNK3 block -8.9, KCNQ1 block 6 | KCNK3 confirm 111 | KCNK3 uninduced 0.12
COc1ccc(-n2nnc3c(SC(C(C)=O)C(=O)N(C)C)ncnc32)cc1 (stereo not drawn)	none
Cc1cc(=O)oc2cc(NC(=O)c3ccccc3OC(F)F)ccc12	KCNK3 block -11.2 | KCNK3 confirm 105.3 | KCNK3 uninduced inactive
COc1ccc(C)cc1S(=O)(=O)N1CCN(c2cccc(C(F)(F)F)c2)CC1	KCNK3 block -10.5 | KCNK3 confirm 103.0 | KCNK3 uninduced inactive
CCCN1C(=O)/C(=C/c2ccc(C)s2)SC1=Nc1ccc(OC)cc1	KCNK3 block -9 | KCNK3 confirm 114 | KCNK3 uninduced inactive
Cc1cccc(/C=C/c2nc3ccccc3c(=O)[nH]2)c1	KCNK3 block -9.42 | KCNK3 confirm 87.3 | KCNK3 uninduced inactive
Cc1cc(C)n(C(=O)c2ccc([N+](=O)[O-])cc2Cl)n1	none
Cc1cccc(NC(=S)N(CCN2CCOCC2)Cc2cc3cc4c(cc3[nH]c2=O)OCCO4)c1	KCNK3 block -11.8 | KCNK3 confirm 91.3 | KCNK3 uninduced inactive
CCCCC(=O)Oc1c(S(=O)(=O)c2ccc(C)cc2)c(C)nn1C(C)(C)C	KCNK3 block -9.93 | KCNK3 confirm 95.3 | KCNK3 uninduced inactive
O=C(NC1CCCC1)C1CCN(C(=O)c2ccc(Cl)cc2Cl)CC1	none
Cc1ccc(OCCC(=O)NNC(=O)c2cc(C)oc2C)cc1	none
Cc1ccccc1-n1c(SCC(=O)N2CCOCC2)nc(O)c(Cc2ccccc2)c1=O	none
COc1ccc(-c2[nH]ncc2N=Nc2ccccc2)cc1	KCNK3 block -9.2 | KCNK3 confirm 88 | KCNK3 uninduced inactive
Cc1ccc(C2CC(c3cccs3)=NN2C(=O)CCl)cc1 (stereo not drawn)	none
Cc1ccc(NC(=S)N(CCN(C)C)C(C)c2ccco2)cc1C (stereo not drawn)	none
COc1ccc(NC2CCCN(C(=O)c3ccc(C(C)=O)cc3)C2)cc1 (stereo not drawn)	none
CCOc1ccc(C(=O)C(C)OC(=O)C2CCN(c3ccc(C(F)(F)F)cn3)CC2)cc1 (stereo not drawn)	KCNK3 block -9.4, KCNQ1 block 8 | KCNK3 confirm 83 | KCNK3 uninduced 0.16
CC(=O)N1c2ccc(S(=O)(=O)N3CCC(C(=O)N4CCN(c5cc(Cl)ccc5C)CC4)CC3)cc2CC1C (stereo not drawn)	KCNK3 block -9.5, KCNQ1 block 6 | KCNK3 confirm 108 | KCNK3 uninduced inactive
COc1cccc(-n2nnnc2SCC(=O)NC2CCCCC2)c1	none
CCOc1cccc(C(=O)Nc2cccc(-c3nnc(-c4ccccc4)o3)c2)c1	KCNK3 block -10.7 | KCNK3 confirm 121.0 | KCNK3 uninduced 0.14
